The data set is described as follows: Cytotoxicity against human HepG2 cells assessed as reduction in cell viability after 2 days by Celltiter-Glo reagent based assay. The note with it: read-out: LD50. The procedure, abridged: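 HepG2 cells in DMEM with 10% FBS, pyruvate, glutamine and nonessential amino acids. Seeded at 3000 cells/well and exposed 2 days to compound or vehicle (≤1% DMSO final). Reported as LD50.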

Converted amounts (≈) assume the structure as drawn.

`COC(=O)C1=C(C)CS[C@@H]2[C@H](NC(=O)CCc3ccc(OC)cc3)C(=O)N12`: the CC50 at 48 h is > 100 µg/mL.
In the case of `CCCOC(=O)C1=C(C)CS[C@@H]2[C@H](NC(=O)CCc3ccc(OC)cc3)C(=O)N12` it was > 100 µg/mL.
With `COC(=O)C1=C(C)CS[C@@H]2[C@H](NC(=O)CCc3ccccc3)C(=O)N12`, the CC50 at 48 h is > 100 µg/mL.
In the case of `COc1ccc(CC(=O)N[C@@H]2C(=O)N3C(c4nc(C)no4)=C(C)CS[C@H]23)cc1` it was > 100 µg/mL; in that of `CC1=C(C(=O)O)N2C(=O)[C@@H](NC(=O)Cc3ccc(Cl)cc3)[C@H]2SC1`, > 100 µg/mL.
For `CCCCOC(=O)C1C(C)=CS[C@@H]2[C@H](NC(=O)COc3ccccc3)C(=O)N12` (stereo partly specified) the value was 61.8 µg/mL (≈ 153 µM); for `CCCCOC(=O)C1=C(C)CS[C@@H]2[C@H](NC(=O)CCc3ccc(OC)cc3)C(=O)N12`, > 100 µg/mL; for `CCCOC(=O)C1=C(C)CS[C@@H]2[C@H](NC(=O)COc3ccc(OC)cc3)C(=O)N12`, > 100 µg/mL.
In the case of `CCCOC(=O)C1=C(C)CS[C@@H]2[C@H](NC(=O)CCc3ccccc3)C(=O)N12` it was > 100 µg/mL; in that of `CCCc1noc(C2=C(C)CS[C@@H]3[C@H](NC(=O)Cc4ccc(C)cc4)C(=O)N23)n1`, > 100 µg/mL; in that of `CCCOC(=O)C1C(C)=CS[C@@H]2[C@H](NC(=O)CCc3ccc(OC)cc3)C(=O)N12` (stereo partly specified), > 100 µg/mL.
As to `C#CCOC(=O)C1=C(C)CS[C@@H]2[C@H](NC(=O)CCc3ccccc3)C(=O)N12`, the CC50 at 48 h is > 100 µg/mL.
For `COC(=O)C1=C(C)CS[C@@H]2[C@H](NC(=O)[C@@H](c3ccccc3)N(C)C)C(=O)N12` the value was > 100 µg/mL.
Consider `CCCc1noc(C2=C(C)CS[C@@H]3[C@H](NC(=O)Cc4ccc(Cl)cc4)C(=O)N23)n1`, for which the CC50 at 48 h was 20.6 µg/mL (≈ 47.6 µM).
With `COc1ccc(CCC(=O)N[C@@H]2C(=O)N3C(c4nc(C)no4)=C(C)CS[C@H]23)cc1`, the CC50 at 48 h was > 100 µg/mL.
For `C#CCNC(=O)C1=C(C)CS[C@@H]2[C@H](NC(=O)COc3ccccc3)C(=O)N12` the value was > 100 µg/mL.
For `CC1=C(c2nc(C)no2)N2C(=O)[C@@H](NC(=O)Cc3ccc(Cl)cc3)[C@H]2SC1`, the CC50 at 48 h is > 100 µg/mL.
In the case of `CCCc1noc(C2=C(C)CS[C@@H]3[C@H](NC(=O)CCc4ccc(F)cc4)C(=O)N23)n1` it was > 100 µg/mL; in that of `CCCc1noc(C2=C(C)CS[C@@H]3[C@H](NC(=O)CCc4ccc(C)cc4)C(=O)N23)n1`, > 100 µg/mL.
For `CC1=C(c2nc(C)no2)N2C(=O)[C@@H](NC(=O)Cc3ccccc3)[C@H]2SC1` the value was > 100 µg/mL; for `COC(=O)C1=C(C)CS[C@@H]2[C@H](NC(=O)COc3ccc(OC)cc3)C(=O)N12`, > 100 µg/mL.
In the case of `CC1=C(c2nc(C)no2)N2C(=O)[C@@H](NC(=O)OC(C)(C)C)[C@H]2SC1` it was > 100 µg/mL; in that of `CC1=C(C(=O)OCc2ccccc2)N2C(=O)[C@@H](NC(=O)COc3ccc(Cl)cc3)[C@H]2SC1`, > 100 µg/mL; in that of `CCOC(=O)C1=C(C)CS[C@@H]2[C@H](NC(=O)CCc3ccccc3)C(=O)N12`, > 100 µg/mL.
`CCOC(=O)C1=C(C)CS[C@@H]2[C@H](NC(=O)COc3ccc(Cl)cc3)C(=O)N12`: the CC50 at 48 h came to 41 µg/mL (≈ 99.8 µM).
For `CC1=C(c2nc(C)no2)N2C(=O)[C@@H](NC(=O)[C@H](N)c3ccccc3)[C@H]2SC1` the value was > 100 µg/mL; for `CCSC(=O)N[C@@H]1C(=O)N2C(c3nc(C)no3)=C(C)CS[C@H]12`, > 100 µg/mL; for `CCOC(=O)C1=C(C)CS[C@@H]2[C@H](NC(=O)COc3ccc(OC)cc3)C(=O)N12`, > 100 µg/mL.
In the case of `CCCCOc1ccc(CCC(=O)N[C@@H]2C(=O)N3C(c4nc(C)no4)=C(C)CS[C@H]23)cc1`, the CC50 at 48 h stood at 74.4 µg/mL (≈ 163 µM).
For `CCCc1noc(C2=C(C)CS[C@@H]3[C@H](NC(=O)CCc4ccc(Cl)cc4)C(=O)N23)n1` the value was > 100 µg/mL; for `C#CCOC(=O)C1=C(C)CS[C@@H]2[C@H](NC(=O)COc3ccc(Cl)cc3)C(=O)N12`, 63.4 µg/mL (≈ 151 µM).

The values are drawn from ChEMBL document CHEMBL4425095, “Novel Cephalosporins Selectively Active on Nonreplicating Mycobacterium tuberculosis” (J Med Chem, 2016).
